In ChEMBL document CHEMBL1121866, “Synthesis of 5'-thymidinyl bis(1-aziridinyl)phosphinates as antineoplastic agents” (1981):

Experiments:
Type in all cases: functional
[1] = test system: Mus musculus; test: Compound was evaluated for antitumor activity against L1210 leukemia in mice by NCI screener test at a dose of 50 mg/kg
In short: (§1)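 Tested in mice bearing L1210 or P-388 leukemia in the National Cancer Institute screening program under NCI standard assay protocols. Read-out is survival as % T/C, treated versus control, at each dose level.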

[2] = test system: Mus musculus; test: Compound was evaluated for antitumor activity against L1210 leukemia in mice by NCI screener test at a dose of 100 mg/kg; in short: as §1
[3] = test system: Mus musculus; test: Compound was evaluated for antitumor activity against L1210 leukemia in mice by NCI screener test at a dose of 200 mg/kg; in short: as §1
[4] = test system: Mus musculus; test: Compound was evaluated for antitumor activity against P-388 leukemia in mice by NCI screener test at a dose of 25 mg/kg; in short: as §1
[5] = test system: Mus musculus; test: Compound was evaluated for antitumor activity against P-388 leukemia in mice by NCI screener test at a dose of 200 mg/kg; in short: as §1
[6] = test system: Mus musculus; test: Compound was evaluated for antitumor activity against P-388 leukemia in mice by NCI screener test at a dose of 50 mg/kg; in short: as §1
[7] = test system: Mus musculus; test: Compound was evaluated for antitumor activity against L1210 leukemia in mice by W screener test at a dose of 500 mg/kg
In short: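 L1210 leukemia in mice, run at Virginia Commonwealth University by G. L. Wampler at higher dose levels, following NCI standard assay guidelines. Activity is reported as survival % T/C.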

[8] = test system: Mus musculus; test: Compound was evaluated for antitumor activity against P-388 leukemia in mice by NCI screener test at a dose of 100 mg/kg; in short: as §1
[9] = test system: Mus musculus; test: Compound was evaluated for antitumor activity against L1210 leukemia in mice by W screener test at a dose of 250 mg/kg

**Q.** Which results are given for `Cc1cn([C@H]2C[C@H](O)[C@@H](CO[P+]([O-])(N3CC3(C)C)N3CC3(C)C)O2)c(=O)[nH]c1=O` (stereo partly drawn)?
**A.** T/C [1]: 94%; T/C [2]: 105%; T/C [3]: 124%

**Q.** How did the T/C [1] turn out when `Cc1cn([C@H]2C[C@H](O)[C@@H](CO[P+]([O-])(N3CC3)N3CC3)O2)c(=O)[nH]c1=O` was run?
**A.** 107%

**Q.** And the T/C [2]?
**A.** 100%

**Q.** And the T/C [3]?
**A.** 94%

**Q.** What does the source list for `CC(=O)O[C@H]1C[C@H](n2cc(C)c(=O)[nH]c2=O)O[C@@H]1CO[P+]([O-])(N1CC1)N1CC1`?
**A.** T/C [1]: 107%; T/C [4]: 104%; T/C [3]: 112%; T/C [5]: 142%; T/C [6]: 112%; T/C [7]: 111%; T/C [8]: 124%; T/C [9]: 111%

**Q.** How did the T/C [1] turn out when `CC(=O)O[C@H]1C[C@H](n2cc(C)c(=O)[nH]c2=O)O[C@@H]1CO[P+]([O-])(N1CC1(C)C)N1CC1(C)C` (stereo partly drawn) was run?
**A.** 110%

**Q.** And the T/C [4]?
**A.** 110%

**Q.** What about the T/C [2] of the same compound?
**A.** 112%

**Q.** And the T/C [3]?
**A.** 123%

**Q.** And the T/C [5]?
**A.** 154%

**Q.** What about the T/C [6] of the same compound?
**A.** 138%

**Q.** What about the T/C [7] of the same compound?
**A.** 137%

**Q.** What about the T/C [8] of the same compound?
**A.** 141%

**Q.** And the T/C [9]?
**A.** 125%
